# Screening results from PubChem.
# Only some compounds are listed: those with a hit (about 2.9% of all), similar ones and a draw of the others.
# CHO-K1 Ca antag – nonselective inhibitor or artifact in parental CHO-K1 cells; inhibition, % at 3 µM; AID 602250; hit rate 0.6% among 360,000; ATP-induced calcium, Fluo-8 fluorescence;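 active = inhibition above a per-plate cutoff, the plate's mean sample inhibition plus 3 SD, cut at about 24% in these data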
# CHO-K1 Ca ag – M1 agonist counterscreen hit in parental CHO-K1 cells; Fluo-8 calcium fluorescence; scaled to maximal ATP response, vehicle zero; activation, % at 3 µM; hit rate 0.48% among 360,000; in the data active = activation above about 15%;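 also: untransfected CHO-K1 host cells lacking M1 receptor as counterscreen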
# CHO parental Ca – counter-screen for OX1R antagonists: effect in parental CHO cells; parental CHO-K1, ATP-induced calcium, Fluo-8 fluorescence; inhibition, % at 5.6 µM; hit rate 0.63% among 330,000; AID 463079;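 active = inhibition above that plate's mean sample inhibition plus 3 SD, cut at about 26% in these data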
#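 Test system: parental CHO cells; detection: calcium-sensitive Fluo-8 fluorescence; evaluation: percent inhibition of calcium signal; also added: ATP as calcium-mobilizing challenge; repeats: one well per compound; control set: ATP-challenged DMSO wells low, unchallenged DMSO wells high; compound: single nominal dose of 5.6 µM per compound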
# OX1R antag-1 – blocks the human orexin 1 receptor; OX1R-expressing cells, FRET antagonist read-out; inhibition, % at 6.6 µM; hit rate 1.8% among 330,000; in the data active = inhibition mostly above about 38%, no sharp cut-off; inactive = mostly below about 40%
# Target sequence (O43613 whole entry, looked up): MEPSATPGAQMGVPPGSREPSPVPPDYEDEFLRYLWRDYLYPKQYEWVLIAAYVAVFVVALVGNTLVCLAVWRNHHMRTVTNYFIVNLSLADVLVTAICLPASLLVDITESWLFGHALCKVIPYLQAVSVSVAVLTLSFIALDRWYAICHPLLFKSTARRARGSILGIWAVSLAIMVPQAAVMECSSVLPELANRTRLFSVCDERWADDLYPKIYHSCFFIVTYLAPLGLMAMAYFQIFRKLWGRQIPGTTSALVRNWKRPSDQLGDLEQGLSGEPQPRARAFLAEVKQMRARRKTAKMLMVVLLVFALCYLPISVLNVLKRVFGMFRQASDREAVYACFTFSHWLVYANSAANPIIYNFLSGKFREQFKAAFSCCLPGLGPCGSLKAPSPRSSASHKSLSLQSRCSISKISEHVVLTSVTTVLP
# CHO-K1 Ca PAM – nonselective activator or artifact in parental CHO-K1 calcium assay; hit rate 0.02% among 360,000; activation, % at 3 µM; ATP EC20, Fluo-8 calcium fluorescence; 0% at ATP EC20, 100% at ATP max;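 active = activation above the run cutoff, the mean activation of all test compounds plus 3 SD, cut at about 40% in these data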;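 also: peak over basal fluorescence ratio in a 140 s read after ATP addition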
# OX1R antag-2 – blocks the human orexin 1 receptor. O43613. CHO/OX1R cells, Fluo-8 calcium fluorescence, orexin A. inhibition, % at 5 µM. hit rate 0.43% among 330,000. AID 434989;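 active = inhibition above its plate's threshold, mean inhibition of all tested compounds on the plate plus 3 SD, cut at about 37% in these data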
# Hits are given with their value; – = inactive; · = no result given.
SMILES,CHO-K1 Ca antag,CHO-K1 Ca ag,CHO parental Ca,OX1R antag-1,CHO-K1 Ca PAM,OX1R antag-2
CC(=O)Nc1ccc(NC(=O)C(C)N(C)CC(=O)Nc2ccccc2Br)cc1 (stereo not drawn),–,–,·,·,–,·
CC1(C(=O)Nc2ccc3c(c2)OCO3)CCN1Cc1cccc2c1OCO2 (stereo not drawn),–,–,·,·,58,·
O=S(=O)(NCc1csc(-c2cccnc2)n1)c1cccs1,–,–,–,–,–,–
CCN1CCc2c(sc(NC(=O)Cc3ccccc3)c2C(N)=O)C1,–,–,–,–,–,–
CCc1nnc(NC(=O)C2CCCN2C(=O)Nc2ccccc2)s1 (stereo not drawn),–,20.5,–,–,–,–
CN(CC(=O)Nc1ccccc1Cl)C(=O)c1cccc(S(=O)(=O)N2CCN(c3ccccc3)CC2)c1,28,–,·,·,–,·
CCOC(=O)c1ccc(NC(=O)Nc2ccc(F)cc2)cc1,49,–,–,52,–,–
COc1cc(O)c(CC=C(C)C)c(O)c1C(=O)CCc1ccc(O)cc1,–,–,39,–,–,–
Cc1ccccc1/C=C/c1nc2ccccc2c(=O)n1CCc1ccccc1,–,–,–,–,–,–
Cc1ccc(Br)cc1S(=O)(=O)N1CCN(c2ccccc2)CC1,–,–,36,–,–,–
Cc1sc2ncnc(NCC(O)c3ccc([N+](=O)[O-])cc3)c2c1C (stereo not drawn),27,18,35,–,–,–
CN(C)S(=O)(=O)c1cccc(NC(=O)c2ccc(OC(F)(F)F)cc2)c1,–,19,–,–,–,–
Cc1ccc2c(Cl)c(C)c(N3CCOCC3)nc2n1,–,–,·,·,–,·
Cc1ccc2c(c1)C(=O)c1c(C(=O)O)cccc1-2,–,–,–,–,–,–
O=C(Cc1ccc(S(=O)(=O)N2CCOCC2)s1)N1CCN(c2cccc(C(F)(F)F)c2)CC1,–,18,–,–,–,–
COc1ccc(-c2ccc(/C=C3/C(=N)N4C=CSC4=NC3=O)o2)c([N+](=O)[O-])c1,–,–,–,64,–,–
CN(C(=O)COC(=O)/C=C/c1cccs1)C1CCCCC1,–,–,–,–,–,–
O=C(Nc1ccccc1)OCCOc1ccccc1,–,–,–,–,–,–
CCCNC(=S)Nc1cccc(C(F)(F)F)c1,–,–,–,–,–,–
O=C(Nc1ccc2c(c1)OCO2)c1cnc(Cl)c(Cl)c1,–,–,·,·,–,·
CN1CCN(S(=O)(=O)c2cccc(C(=O)N(Cc3nnc(-c4ccccc4Cl)o3)C3CC3)c2)CC1,–,17,–,–,–,–
CCCCNS(=O)(=O)CCNCc1ccco1,–,–,–,–,–,–
O=C(CN1C(=O)S/C(=C/c2ccncc2)C1=O)Nc1ccccc1,–,–,–,64,–,–
COc1cc(OC)c(OC)cc1/C=N/NC(=O)c1cc(-c2cccn2C)n[nH]1,–,–,–,59,–,–
c1ccc(CN2CCC3CC2c2ccc(N4CCOCC4)cc23)cc1 (stereo not drawn),–,–,·,·,–,·
SMILES,CHO-K1 Ca antag,CHO-K1 Ca ag,CHO parental Ca,OX1R antag-1,CHO-K1 Ca PAM,OX1R antag-2
O=C(CN1C(=O)C(c2ccc(F)cc2)=NC12CCCC2)Nc1ccc(F)cc1,36,–,27,–,–,–
Cc1ccc(NC(=O)CSc2nn(-c3ccccc3)c(=S)s2)cc1S(=O)(=O)N(C)C,29,–,–,–,–,–
COc1cccc(NC(=O)COC(=O)c2c3c(nc4ccccc24)CCC(C)C3)c1 (stereo not drawn),–,–,–,36,–,–
CCCCOCCCNc1ncnc2c1[nH]c1ccccc12,30,–,43,52,–,–
CSc1ccc(C(=O)NCC(c2ccco2)N(C)C)cc1[N+](=O)[O-] (stereo not drawn),–,–,–,46.6,–,–
N#CC1=C(N)OC2=C(C(=O)CCC2)C1c1cc2c(cc1Cl)OCO2 (stereo not drawn),24,–,–,–,–,–
O=S(=O)(Nc1nc2ccccc2nc1NCc1ccco1)c1ccccc1,25,–,–,–,–,–
CCN(Cc1ccccc1)c1ccc(/C=N/N2CCOCC2)cc1,27,–,–,–,–,–
COc1cc(OC)cc(C(=O)NC2CC3CCC(C2)N3C)c1 (stereo not drawn),–,–,–,–,–,–
OC(c1cccc(CN2CCCCC2)c1)c1ncc(-c2cccc(C(F)(F)F)c2)[nH]1 (stereo not drawn),–,–,·,·,–,·
O=c1ccc(-c2ccccc2)nn1Cc1ccc(Cl)cc1,–,–,–,–,–,–
Cc1nn(Cc2c(Cl)cccc2Cl)c(C)c1NC(=O)/C=C/c1cnn(C)c1C,–,–,–,56,–,–
Cn1c(=O)c2c(ncn2CC(=O)N/N=C/c2c[nH]c3ccccc23)n(C)c1=O,·,·,–,–,·,–
CC(Nc1nc(-c2ccncc2)nc2ccccc12)c1ccccc1 (stereo not drawn),–,–,–,–,–,–
CC(CCc1ccccc1)NC(=O)Cc1ccc([N+](=O)[O-])cc1 (stereo not drawn),–,–,–,–,–,–
Nc1ccc(-c2nc3ccc(C(=O)O)cc3s2)cc1,–,–,–,–,–,–
O=C(NCC1COc2ccccc2O1)c1cccc(S(=O)(=O)NCc2ccccc2)c1 (stereo not drawn),–,–,–,51,–,–
O=c1c2ccccc2sc2ccc(NCCCN3CCOCC3)cc12,–,–,–,–,–,–
CC1(Cc2cccc(C#N)c2)C(=O)Nc2c(Cl)cccc21 (stereo not drawn),–,–,·,·,–,·
CCOc1ccc(N=Nc2c(=O)[nH]n3c(=O)cc(C)[nH]c23)cc1,–,–,–,59,–,–
CC1CCN(C(=S)NC(=O)c2ccco2)CC1,–,–,–,–,–,–
Cc1ccccc1C(=O)c1cccn1CC(=O)NCCCc1ccccc1,–,–,–,–,–,–
O=C(CCNC(=O)c1ccco1)NNC(=O)c1ccc(Br)cc1,–,–,·,·,–,·
COc1ccccc1CNC(=O)CSc1ccc(-c2ccccn2)nn1,–,–,–,–,–,–
CCCCn1c(N)c(N(CC(C)C)C(=O)c2ccc(S(=O)(=O)N3CCCCC3)cc2)c(=O)[nH]c1=O,–,–,–,–,–,–
O=C1[C@H](Cc2ccccc2)NCC=CC[C@H](c2ccc(Cl)cc2)N1Cc1ccc(Cl)cc1,–,–,·,·,–,·
Oc1ccc(Cl)cc1CNCc1ccc(Cl)cc1,–,–,–,–,–,–
CCOC(=O)C1=CCN(S(=O)(=O)c2ccccc2C)C1c1ccccc1 (stereo not drawn),26,–,·,·,–,·
